Source: the EternaBench riboswitch data

System: MS2 coat protein
Test: apparent Kd, MS2 coat protein; higher = weaker binding; RNA-MaP array; FMN 200 µM where present
Procedure, shortened: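 The apparent Kd is the median of filtered binding-curve fits, one per cluster, to green signal normalised to red-channel RNA signal and control-cluster median Fmax. The clusters were on Illumina sequencing chips, and stalled E. coli RNA polymerase had transcribed the designs on them. Titration used SNAP-549-labelled MS2 coat protein from 0.7 or 1.5 nM, doubling to 3 µM, without and then with constant ligand, in 100 mM Tris-HCl pH 7.5, 80 mM KCl, 4 mM MgCl2, BSA, DTT, yeast tRNA and Tween-20.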

[1] = designed as: OFF switch for flavin mononucleotide, no ligand
[2] = ligand present: flavin mononucleotide, designed as: OFF switch for flavin mononucleotide
[3] = designed as: ON switch for flavin mononucleotide, no ligand
[4] = ligand present: flavin mononucleotide, designed as: ON switch for flavin mononucleotide

| Sequence | apparent Kd [1] [nM] | apparent Kd [2] [nM] | apparent Kd [3] [nM] | apparent Kd [4] [nM] |
| --- | --- | --- | --- | --- |
| GGAAAACAUGAGGAUCACCCAUGUGAGGAUAUCGAUGUCCAAAGAAAAGUGCGGGACUCGAGAAGGCACUUGGA | 52.9 | 33.7 |  |  |
| GGAAAAUUGAUCCCUUUUUAUUACAUGAGGAUCACCCAUGUGCAGGAUAUCGAUUAUUAUAGUUUCGAGAAGGGCAAGAAUUGU | 40.3 | 276 |  |  |
| GGAAAUCAUGUAGGAUAUGCAUGGCGAAGCUACGCAGAAGGACAUGAGGAUCACCCAUGUUCUGGCUACCGAGUUCGGUGGCAA | 22.5 | 104 |  |  |
| GGAAGCACGACGGAGCUAAGGUAGAAGGAUAUCCACGGCUAUAUCCACAUGAGGAUCACCCAUGUGGAGAAGGUCUAUCUUAAG | 5.51 | 8.8 |  |  |
| GGAAGGUCAGGAUAUGCGAGGGAGUGGGAAAUAGGAUGGUAGCAGAAGGGACAUGAGGAUCACCCAUGUUAGGA | 31 | 27.3 |  |  |
| GGAAUAGCAUGAGGAUAUGCUGGAGUUUAGACAGCAGAAGGCAUGUCAUAAGACAUGAGGAUCACCCAUGUAAUUACAAUACCA |  |  | 102 | 11.7 |
| GGAAUGUCGGGAGGAUAUCCAAAUGUAUACAUAGGAGAAGGCCCGCACAUGAGGAUCACCCAUGUAAUAACGCGUGGCAUCAAC | 82.8 | 119 |  |  |
| GGACAUCCCACAGGAUAUGCUGGACUUUGUCCAGCAGAAGGGUGAAACACAUGAGGAUCACCCAUGUGGAUGUCCAUAUUUAAU |  |  | 180 | 694 |
| GGACAUGUCGUCUACAUGAGGAUCACCCAUGUCGAUAGACAUGAGGAUAUCGAUAAGAAUUGUAUCGAGAAGGUAUGUAGGUCC |  |  | 18.7 | 24.9 |
| GGACAUUUACAGAAGGGCAAAUUUUAUAGUGAAUAUUUAGUUCUGAUUUGCAGGAUAUGUUGAACAUGAGGAUCACCCAUGUCC |  |  | 18.3 | 10.9 |
| GGACGACACAUGAACAUGAGGAUCACCCAUGUAAAUUCUCAUGAGGAUAUGGAUCCUAAUUGGAUCCAGAAGGCAUGGUCGUCC |  |  | 1150 | 380 |
| GGACGUCACAUGAACAUGAGGAUCACCCAUGUAAAUUCUCAUGAGGAUAUGGUUCCUAAUUGGAACCAGAAGGCAUGGACGUCC |  |  | 1450 | 408 |
| GGACGUCACAUUAACAUGAGGAUCACCCAUGUCAAAAGACAUGAGGAUAUGGAUCCUAAUUGGAUCCAGAAGGCAUGGACGUCC |  |  | 664 | 33.4 |
| GGACGUCACAUUUACAUGAGGAUCACCCAUGUCUCUUGAUAUGAGGAUAUGUAUACGAAUCGUAUACAGAAGGCAUGGACGUCC |  |  | 71.7 | 29.8 |
| GGACGUCAGAUUAACAUGAGGAUCACCCAUGUCUUUUGACAUGAGGAUAUCCAUCCUAAUUGGAUGGAGAAGGCAUGGACGUCC |  |  | 975 | 189 |
| GGACGUCUCAUUAACAUGAGGAUCACCCAUGUCAAAAGACAUGAGGAUAUGGAUCCUAAUUGGAUCCAGAAGGCAUGGACGUCC |  |  | 939 | 59.2 |
| GGAGAUACAUGAGGAUCACCCAUGUAGGAUAUCUAGUAUAUAUAUGGCGAAAGCCAUAUAUAUAUAGAGAAGGGCGUACACACC | 9 | 7.91 |  |  |
| GGAGCACACAUUAACAUGAGGAUCACCCAUGUCUAAAGACAUGAGGAUAUGGAUCCGAAAAGGAUCCAGAAGGCAUGGUGCUCC |  |  | 207 | 11.7 |
| GGAGCACACAUUUACAUGAGGAUCACCCAUGUCAAAAGACAUGAGGAUAUGGAUCCGAAAAGGAUCCAGAAGGCAUGGUGCUCC |  |  | 106 | 8.38 |
| GGAGCCGGUACUGAGGAUAUUCAUAUUAAAACAUGAGGAUCACCCAUGUAGGCCAGAAGGCCUUGGGAGAAGGCAGACCAGCUCG |  |  | 391 | 26.7 |
| GGAGCGGAAGGAUAUGCUGCGGGAUUGCAUGGAAAGAAAAUACAUGAGGAUCACCCAUGUAGAAGGUCCGUGAA | 28.2 | 70.1 |  |  |
| GGAGGACAUGAGGAUCACCCAUGUGGAUGAACGCUAGGAUAUGCGUGCAGGAAGAGUGGAGCAGAAGGAGUGGGUU |  |  | 28.2 | 23.2 |
| GGAUAGGAAAGAGGAUAUACGUGCUAGAGAUACUAGCAAAAUUUCCUCACAUGAGGAUCACCCAUGUAGAAGGCUGUCCUAUCG | 5.95 | 38.9 |  |  |
| GGAUAGGACAGAGGAUAUACGGAUAGGAUCUACUAUCAAACAAGUCCUACAUGAGGAUCACCCAUGUAGAAGGCUGUCCUAUCG | 16.9 | 22.1 |  |  |
| GGAUAGGACAGAGGAUAUACGUACUAGAGAUACUAGCAAAAUUUCCUCACAUGAGGAUCACCCAUGUAGAAGGCUGUCCUAUCG | 21.4 | 563 |  |  |
| GGAUAGGACAGAGGAUAUACGUGCUAGAGAUACUAGCAAAAUUUCCACACAUGAGGAUCACCCAUGUAGAAGGCUGUCCUAUCG |  | 7.57 |  |  |
| GGAUAGGACAGAGGAUAUACGUGCUAGAGAUACUAGCAAACUUUCCUCACAUGAGGAUCACCCAUGUAGAAGGCUGUCCUAUCG | 21.1 | 483 |  |  |
| GGAUAGGACAGAGGAUAUACGUGCUAGAGAUACUAGCACAAUUUCCUCACAUGAGGAUCACCCAUGUAGAAGGCUGUCCUAUCG | 6.08 | 26.3 |  |  |

| Sequence | apparent Kd [1] [nM] | apparent Kd [2] [nM] | apparent Kd [3] [nM] | apparent Kd [4] [nM] |
| --- | --- | --- | --- | --- |
| GGAUAGGACAGAGGAUAUACGUGCUAGAGAUACUAGCUAAUAAUCCUUACAUGAGGAUCACCCAUGUAGAAGGCUGUCCUAUCG | 20 | 45.1 |  |  |
| GGAUAGGACAGAGGAUAUACGUGCUAGAGAUACUCGCAAAAUUUCCUCACAUGAGGAUCACCCAUGUAGAAGGCUGUCCUAUCG | 93 | 436 |  |  |
| GGAUCCAACACAGGAUAUGCUGGACUUUGUCCAGCAGAAGGGUGACAUGAGGAUCACCCAUGUAAUAGGAUCCAUAUAUUUAAU |  |  | 624 | 198 |
| GGAUCCAUCACAGGAUAUGCUGGACUUUGUCCAGCAGAAGGGUGAAACAUGAGGAUCACCCAUGUAUGGAUCCAUAUAUUUAAU |  |  | 327 | 393 |
| GGAUCGAAAGUGAGGAUAUACCACUGGAUACAGUGGUAGAAGGCACAUGAGGAUCACCCAUGUCCUUACGAUCC | 20.8 | 117 |  |  |
| GGAUCGAAUGUGAGGAUAUGCUGGUCCUUGGAUCAGCAGAAGGCACAUGAGGAUCACCCAUGUCCUCUCGGUCC | 248 | 458 |  |  |
| GGAUCGAGUGUGAGGAUAUGCUGGUCGUAAGAUCAGCAGAAGGCACAUGAGGAUCACCCAUGUGAAAACGGUCC | 24.7 | 164 |  |  |
| GGAUGACAAAGUCAUCCAAAUCGAACAUGAGGAUCACCCAUGUAGGAUAUCCUACUGAAACAGUAGGAGAAGGACAUGUGCUUU | 52.9 | 157 |  |  |
| GGAUGACAAAGUCAUCCUAAACGAACAUGAGGAUCACCCAUGUAGGAUAUGCUUCUCAAAGAGAAGCAGAAGGACAUGUGCCUU | 35.1 | 276 |  |  |
| GGAUGACAAAGUCAUCCUAAACGAACAUGAGGAUCACCCAUGUAGGAUAUGGUACUCAAAGAGUACCAGAAGGACAUGUGCCUU | 33.7 | 200 |  |  |
| GGAUGACAAAGUCAUCCUAUUCGAACAUGAGGAUCACCCAUGUAGGAUAUGCUACAGAAACUGUAGCAGAAGGACAUGUGCUUU | 34.1 | 151 |  |  |
| GGAUGACAUAGUCAUCAGUAACGAACAUGAGGAUCACCCAUGUAGGAUAUGCUACUCAACGAGUAGCAGAAGGACAUGUGUCUU | 27.4 | 135 |  |  |
| GGAUUACAUGAGGAUCACCCAUGUGAGGAUAUCGAUGUCCUAGGUCAAGUGCGGGACUCGAGAAGGCACUUGGA | 52.4 | 28.9 |  |  |
| GGAUUACAUGAGGAUCACCCAUGUGAGGAUAUCGAUGUCCUCAAUAAAGUGCGGGACUCGAGAAGGCACUUGGA | 63 | 83 |  |  |
| GGCAGACAUGAGGAUCACCCAUGUCAGGAUAUUAGGCGAUCGUCGAUAGACGAUAGCCUGAGAAGGGACAUGCC | 23.8 | 54.1 |  |  |
| GGCAGACAUGAGGAUCACCCAUGUCGGCCGUUAGGAGGAUAUCGGUGAUAUCUGUCUCGCCGAGAAGGUUUAAUUA |  |  | 11.5 | 12.1 |
| GGCAUACAUGAGGAUCACCCAUGUAACCUGCACUAAGGAUAUGGCGUGGCCCAUGGCUACCCAGAAGGUAGAUAAA |  |  | 136 | 195 |
| GGCCCGCGCGUGAGGAUAUGCUGAUACUAGGAUCAGCAGAAGGCACAUGAGGAUCACCCAUGUCCAACUUGUCU | 28.9 | 36.4 |  |  |
| GGCCGGGCAGGAUAUACAUGAGGAUCACCCAUGUAUAUCCUUCAGCAUGGAUCCUCAUGUAGAAGGGCCCGGCC | 13.2 | 11.9 |  |  |
| GGCGAACAGGCUAACAUGAGGAUCACCCAUGUGGACUCAUGGUAGGAUAUCGGGAAGGAGGAAACCGAGAAGGGCCGGUGAGCG |  |  | 158 | 39.5 |
| GGCGAACGGGCUAACAUGAGGAUCACCCAUGUGGACUCAUGGUAGGAUAUGCUGUACAAAGUACAGCAGAAGGGCCGGUGAGCC |  |  | 142 | 445 |
| GGCGAUCAGGCUAACAUGAGGAUCACCCAUGUGGACUCAUGGUAGGAUAUGCUGUACUUUGUACAGCAGAAGGGCCGGAGAGCC |  |  | 46.1 | 187 |
| GGCGGCGCGGGCCACCGCAGGGCCAGAAGGACAUGAGGAUCACCCAUGUGGCAGGACAGGGCGGUGUAGGAUAUGGCAGGCUGG | 8.35 | 10.6 |  |  |
| GGCGUGUUAGGAUAUCGCGGCGGCGGCGUUUGUUGUUGUUGUGAGAAGGAACAUGAGGAUCACCCAUGUGUGCC | 62.7 | 295 |  |  |
| GGCUCAGUGACAUGAGGAUCACCCAUGUGGCUCAUUCAACGCAGAAGGCACAAGGGAACACCUCGUGAGGAUAUGCAAGUAGAC |  |  | 367 | 36.7 |
| GGCUCCGCUCGAGGAUAUAGCUGCAUGUAGUGUCCUGAGGCACAUGAGGAUCACCCAUGUGUAGGCUAGAAGGCGACGGACACU | 8.81 | 26.2 |  |  |
| GGCUGCAAUUAUGAGGAUAUGUUCGGAUGAACAUGAGGAUCACCCAUGUGGCGAUAGCUAUCUGUGCAGAAGGUGUAGUGGUAGC |  |  | 213 | 61.8 |
